Data reported in ChEMBL document CHEMBL4330087, “Synthesis, antimicrobial activity, attenuation of aminoglycoside resistance in MRSA, and ribosomal A-site binding of pyrene-neomycin conjugates” (Eur J Med Chem, 2019).
The source made the active and inactive calls. The rule behind the calls is not given here.

What was measured:
Enterococcus faecalis = test: Antibacterial activity against NEO-intermediate sensitive Enterococcus faecalis ATCC 29212 at 6.25 uM after 15 to 20 hrs by CLSI protocol based microdilution assay relative to control; format: functional
How it was run: (§1)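 Single-concentration screen at 6.25 μM against exponential-phase cultures, in duplicate, with NEO as reference. Enterococcus was grown in BHI broth, M. smegmatis in TS broth with 0.05% Tween 80, and all other strains in TS broth. The 1% DMSO water vehicle was added to broth (background) and culture (growth control). Incubation was 37 °C, humidified, 15-20 h. Result is percent growth inhibition.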

Staphylococcus aureus [1] = test: Antibacterial activity against methicillin-resistant Staphylococcus aureus M0602 at 6.25 uM after 15 to 20 hrs by CLSI protocol based microdilution assay relative to control; format: functional
How it was run: (§2)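 Exponential-phase cultures were exposed to 6.25 μM compound in duplicate with neomycin as reference, at 37 °C in a humidified incubator for 15-20 h. Broth and culture controls received sterile water with 1% DMSO. Percent growth inhibition was calculated against the growth and background controls.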

Escherichia coli [2] = test: Antibacterial activity against NEO-sensitive Escherichia coli ATCC 25922 at 6.25 uM after 15 to 20 hrs by CLSI protocol based microdilution assay relative to control; format: functional; how it was run: as §1
Ribosomal RNA A-site [3] = test: Displacement of F-NEO from human mitochondrial rRNA-A site after 10 to 20 mins by fluorescence assay relative to NEO; format: nucleic-acid assay; design: concentration or dose not given beside the values
How it was run: (§3)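 100 nM F-NEO:A-site complex in 10 mM HEPES, 50 mM NaCl, 0.04 mM EDTA, pH 7.0, mixed with ligand and incubated 10-20 min at room temperature. Fluorescence read at ex 485/em 525 nm, in duplicate. Percent binding was computed from the intensities of ligand-treated complex, complex without ligand, and complex with neomycin.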

Enterococcus faecium = test: Antibacterial activity against NEO-intermediate sensitive Enterococcus faecium BM4105-RF at 6.25 uM after 15 to 20 hrs by CLSI protocol based microdilution assay relative to control; format: functional; how it was run: as §1
[4] = tested on: Staphylococcus epidermidis; test: Antibacterial activity against NEO-sensitive Staphylococcus epidermidis 12384 at 6.25 uM after 15 to 20 hrs by CLSI protocol based microdilution assay relative to control; format: functional; how it was run: as §1
[5] = Inhibition of AAC(3)-4 (unknown origin)
[6] = Inhibition of AAC(6')-1e (unknown origin)
[7] = tested on: Mycolicibacterium smegmatis; test: Antibacterial activity against NEO-sensitive Mycobacterium smegmatis at 6.25 uM after 15 to 20 hrs by CLSI protocol based microdilution assay relative to control; format: functional; how it was run: as §1
Pseudomonas aeruginosa = test: Antibacterial activity against NEO-resistant Pseudomonas aeruginosa 27853 at 6.25 uM after 15 to 20 hrs by CLSI protocol based microdilution assay relative to control; format: functional; how it was run: as §2
Homo sapiens = species: Homo sapiens; test: Displacement of F-NEO from human mitochondrial rRNA-A site C1410U mutant after 10 to 20 mins by fluorescence assay relative to NEO; design: concentration or dose not given beside the values; how it was run: as §3
Ribosomal RNA A-site [8] = test: Displacement of F-NEO from human cytosolic rRNA-A site after 10 to 20 mins by fluorescence assay relative to NEO; format: nucleic-acid assay; design: concentration or dose not given beside the values; how it was run: as §3
[9] = Inhibition of Eis (unknown origin)
Staphylococcus aureus [10] = test: Antibacterial activity against methicillin-resistant Staphylococcus aureus A960649 at 6.25 uM after 15 to 20 hrs by CLSI protocol based microdilution assay relative to control; format: functional; how it was run: as §2
[11] = Inhibition of AAC(2')-1c (unknown origin)
Staphylococcus aureus [12] = test: Antibacterial activity against NEO-sensitive Staphylococcus aureus 25923 at 6.25 uM after 15 to 20 hrs by CLSI protocol based microdilution assay relative to control; format: functional; how it was run: as §1
[13] = Displacement of F-NEO from human mitochondrial rRNA-A site C1410U mutant after 10 to 20 mins by fluorescence assay
How it was run: (§4)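 A 100 nM F-NEO:A-site RNA complex in 10 mM HEPES, 50 mM NaCl, 0.04 mM EDTA, pH 7.0 was titrated with 2-fold dilutions of ligand from 20 to 0.009 μM, or from 60 or 40 μM for weaker ligands. Incubated 10-20 min at room temperature, fluorescence read at ex 485/em 525 nm. IC50 from dose-response curve fit.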

Listeria monocytogenes = test: Antibacterial activity against NEO-sensitive Listeria monocytogenes ATCC 19115 at 6.25 uM after 15 to 20 hrs by CLSI protocol based microdilution assay relative to control; format: functional; how it was run: as §1
Staphylococcus aureus [14] = test: Antibacterial activity against methicillin-resistant Staphylococcus aureus SU-5 at 6.25 uM after 15 to 20 hrs by CLSI protocol based microdilution assay relative to control; format: functional; how it was run: as §2
Klebsiella oxytoca = test: Antibacterial activity against NEO-sensitive Klebsiella oxytoca HM-625 at 6.25 uM after 15 to 20 hrs by CLSI protocol based microdilution assay relative to control; format: functional; how it was run: as §1
Klebsiella pneumoniae = test: Antibacterial activity against Klebsiella pneumoniae NR-151410 at 6.25 uM after 15 to 20 hrs by CLSI protocol based microdilution assay relative to control; format: functional; how it was run: as §1
Ribosomal RNA A-site [15] = test: Displacement of F-NEO from Escherichia coli rRNA-A site after 10 to 20 mins by fluorescence assay; format: nucleic-acid assay; how it was run: as §4
Ribosomal RNA A-site [16] = test: Displacement of F-NEO from human mitochondrial rRNA-A site after 10 to 20 mins by fluorescence assay; format: nucleic-acid assay; how it was run: as §4
[17] = Inhibition of APH(2\")-1a (unknown origin)
[18] = Antibacterial activity against NEO-sensitive Enterobacter cloacae 13047 at 6.25 uM after 15 to 20 hrs by CLSI protocol based microdilution assay relative to control; format: functional, Enterobacter cloacae subsp. cloacae, ATCC 13047; how it was run: as §1
Bacillus anthracis = test: Antibacterial activity against NEO-sensitive Bacillus anthracis BA852 at 6.25 uM after 15 to 20 hrs by CLSI protocol based microdilution assay relative to control; format: functional; how it was run: as §2
Ribosomal RNA A-site [19] = test: Displacement of F-NEO from Escherichia coli rRNA-A site after 10 to 20 mins by fluorescence assay relative to NEO; format: nucleic-acid assay; design: concentration or dose not given beside the values; how it was run: as §3
Escherichia coli [20] = test: Antibacterial activity against NEO-sensitive Escherichia coli harboring TolC mutant at 6.25 uM after 15 to 20 hrs by CLSI protocol based microdilution assay relative to control; format: functional; how it was run: as §2
Ribosomal RNA A-site [21] = test: Displacement of F-NEO from human cytosolic rRNA-A site after 10 to 20 mins by fluorescence assay; format: nucleic-acid assay; how it was run: as §4
Staphylococcus aureus [22] = test: Antibacterial activity against NEO-sensitive Staphylococcus aureus harboring NorA mutant at 6.25 uM after 15 to 20 hrs by CLSI protocol based microdilution assay relative to control; format: functional; how it was run: as §2
[23] = Inhibition of APH(3')-1a (unknown origin)
Streptococcus pyogenes = test: Antibacterial activity against NEO-resistant Streptococcus pyogenes C203 at 6.25 uM after 15 to 20 hrs by CLSI protocol based microdilution assay relative to control; format: functional; how it was run: as §2
Staphylococcus aureus [24] = test: Antibacterial activity against methicillin-resistant Staphylococcus aureus 33591 at 6.25 uM after 15 to 20 hrs by CLSI protocol based microdilution assay relative to control; format: functional; how it was run: as §2

| Structure (SMILES) | Activity (Enterococcus faecalis) [%] | Activity (Staphylococcus aureus [1]) | Activity (Escherichia coli [2]) [%] | inhibition (Ribosomal RNA A-site [3]) [%] | Activity (Enterococcus faecium) [%] | Activity [4] [%] | inhibition [5] | inhibition [6] | Activity [7] [%] | Activity (Pseudomonas aeruginosa) [%] | inhibition (Homo sapiens) [%] | inhibition (Ribosomal RNA A-site [8]) [%] | inhibition [9] | Activity (Staphylococcus aureus [10]) [%] | inhibition [11] | Activity (Staphylococcus aureus [12]) [%] | IC50 [13] [nM] | Activity (Listeria monocytogenes) | Activity (Staphylococcus aureus [14]) | Activity (Klebsiella oxytoca) [%] | further results |
| --- | --- | --- | --- | --- | --- | --- | --- | --- | --- | --- | --- | --- | --- | --- | --- | --- | --- | --- | --- | --- | --- |
| NC[C@@H]1O[C@H](O[C@H]2[C@@H](O)[C@H](O[C@@H]3[C@@H](O)[C@H](N)C[C@H](N)[C@H]3O[C@H]3O[C@H](CN)[C@@H](O)[C@H](O)[C@H]3N)O[C@@H]2CSCCNC(=O)CCCc2ccc3ccc4cccc5ccc2c3c45)[C@H](N)[C@@H](O)[C@@H]1O | 18 | 32% | 7 | 74 | 0 | 82 | inactive | inactive | 41 | 7 | 92 | 66 | inactive | 30 | inactive | 36 | 126 | 49% | 34% | 13 | Activity (Klebsiella pneumoniae): 20%; IC50 (Ribosomal RNA A-site [15]): 148 nM; IC50 (Ribosomal RNA A-site [16]): 168 nM; inhibition [17]: inactive; Activity [18]: 0%; Activity (Bacillus anthracis): 100%; inhibition (Ribosomal RNA A-site [19]): 78%; Activity (Escherichia coli [20]): 100%; IC50 (Ribosomal RNA A-site [21]): 175 nM; Activity (Staphylococcus aureus [22]): 53%; inhibition [23]: inactive; Activity (Streptococcus pyogenes): 20%; Activity (Staphylococcus aureus [24]): 20% |
| NC[C@@H]1O[C@H](O[C@H]2[C@@H](O)[C@H](O[C@@H]3[C@@H](O)[C@H](N)C[C@H](N)[C@H]3O[C@H]3O[C@H](CN)[C@@H](O)[C@H](O)[C@H]3N)O[C@@H]2CNC(=O)CCCc2ccc3ccc4cccc5ccc2c3c45)[C@H](N)[C@@H](O)[C@@H]1O | 0 | 19% | 8 | 89 | 0 | 80 | Active | Active | 38 | 11 | 103 | 99 | Active | 35 | Active | 12 | 149 | 22% | 22% | 5 | Activity (Klebsiella pneumoniae): 12%; IC50 (Ribosomal RNA A-site [15]): 170 nM; IC50 (Ribosomal RNA A-site [16]): 465 nM; inhibition [17]: Active; Activity [18]: 5%; Activity (Bacillus anthracis): 23%; inhibition (Ribosomal RNA A-site [19]): 99%; Activity (Escherichia coli [20]): 54%; IC50 (Ribosomal RNA A-site [21]): 200 nM; Activity (Staphylococcus aureus [22]): 43%; inhibition [23]: Active; Activity (Streptococcus pyogenes): 23%; Activity (Staphylococcus aureus [24]): 23% |
| NC[C@@H]1O[C@H](O[C@H]2[C@@H](O)[C@H](O[C@@H]3[C@@H](O)[C@H](N)C[C@H](N)[C@H]3O[C@H]3O[C@H](CN)[C@@H](O)[C@H](O)[C@H]3N)O[C@@H]2CSCCNC(=O)CCc2ccc3ccc4cccc5ccc2c3c45)[C@H](N)[C@@H](O)[C@@H]1O | 10 | inactive | 0 | 88 | 26 | 56 | Active | Active | 29 | 10 | 86 | 91 | Active | 19 | Active | 29 | 147 | inactive | inactive | 14 | Activity (Klebsiella pneumoniae): 18%; IC50 (Ribosomal RNA A-site [15]): 191 nM; IC50 (Ribosomal RNA A-site [16]): 211 nM; inhibition [17]: Active; Activity [18]: 0%; Activity (Bacillus anthracis): inactive; inhibition (Ribosomal RNA A-site [19]): 88%; Activity (Escherichia coli [20]): inactive; IC50 (Ribosomal RNA A-site [21]): 204 nM; Activity (Staphylococcus aureus [22]): inactive; inhibition [23]: Active; Activity (Streptococcus pyogenes): 35%; Activity (Staphylococcus aureus [24]): 16% |
| NC[C@@H]1O[C@H](O[C@H]2[C@@H](O)[C@H](O[C@@H]3[C@@H](O)[C@H](N)C[C@H](N)[C@H]3O[C@H]3O[C@H](CN)[C@@H](O)[C@H](O)[C@H]3N)O[C@@H]2CNC(=O)Cc2ccc3ccc4cccc5ccc2c3c45)[C@H](N)[C@@H](O)[C@@H]1O | 12 | inactive | 7 | 47 | 0 | 15 | Active | Active | 38 | 19 | 73 | 38 | Active | 15 | Active | 30 | 274 | inactive | inactive | 5 | Activity (Klebsiella pneumoniae): 10%; IC50 (Ribosomal RNA A-site [15]): 303 nM; IC50 (Ribosomal RNA A-site [16]): 339 nM; inhibition [17]: Active; Activity [18]: 0%; Activity (Bacillus anthracis): inactive; inhibition (Ribosomal RNA A-site [19]): 33%; Activity (Escherichia coli [20]): inactive; IC50 (Ribosomal RNA A-site [21]): 375 nM; Activity (Staphylococcus aureus [22]): inactive; inhibition [23]: Active; Activity (Streptococcus pyogenes): inactive; Activity (Staphylococcus aureus [24]): 27% |
